Experimental findings from ChEMBL document CHEMBL4024792, “(N-Hydroxycarbonylbenylamino)quinolines as Selective Histone Deacetylase 6 Inhibitors Suppress Growth of Multiple Myeloma in Vitro and in Vivo” (J Med Chem, 2018) are described below.

One data set relates to U-266. Description: Induction of apoptosis in human U266 cells at 5 uM after 24 hrs by Annexin V/propidium iodide staining based flow cytometry. Type of data set: functional, cell-based.
Data set [1] in a line: Apparent permeability from apical to basolateral side in human Caco2 cells at 10 uM after 2 hrs by LC-MS/MS analysis. Conditions: Caco-2. Type of data set: ADME, cell-based. Summed up:
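Caco-2 cells seeded at 8.4 × 10^4 cells/cm2 on polycarbonate inserts for 21 days. For A→B, donor was apical (HBSS/MES pH 6.5, 10 µM compound) and receiver basolateral (HBSS/HEPES pH 7.4). For B→A, donor was basolateral (HBSS/HEPES pH 7.4, 10 µM) and receiver apical (HBSS/MES pH 6.5). Incubated at 37 °C for 2 h. Receiver sampled at 30, 60, 90 and 120 min, donor at 0 and 120 min.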
On the technique in general: Caco-2 cells form a polarised layer with tight junctions and transporters.

Activity calls are given as the source filed them. No cut-off for these calls is given here.

The term Papp A→B denotes the apparent permeability from the apical to the basolateral side of a cell layer. Turning to `O=C(NO)c1ccc(CNc2cccc3cccnc23)cc1`, in the data set on U-266, the outcome was Active. Besides, the Papp A→B at 2 h, 10 µM in data set [1] was 24 ×10⁻⁶ cm/s.
